Data published in ChEMBL document CHEMBL5154924, “Discovery of In Vivo Active Sphingosine-1-phosphate Transporter (Spns2) Inhibitors” (J Med Chem, 2022).
Calls of active or inactive are those of the source. The rule behind the calls is not given here.

Target: T1, Sphingosine-1-phosphate transporter SPNS2 (Mus musculus) (UniProt Q91VM4)
T1 sequence (whole entry): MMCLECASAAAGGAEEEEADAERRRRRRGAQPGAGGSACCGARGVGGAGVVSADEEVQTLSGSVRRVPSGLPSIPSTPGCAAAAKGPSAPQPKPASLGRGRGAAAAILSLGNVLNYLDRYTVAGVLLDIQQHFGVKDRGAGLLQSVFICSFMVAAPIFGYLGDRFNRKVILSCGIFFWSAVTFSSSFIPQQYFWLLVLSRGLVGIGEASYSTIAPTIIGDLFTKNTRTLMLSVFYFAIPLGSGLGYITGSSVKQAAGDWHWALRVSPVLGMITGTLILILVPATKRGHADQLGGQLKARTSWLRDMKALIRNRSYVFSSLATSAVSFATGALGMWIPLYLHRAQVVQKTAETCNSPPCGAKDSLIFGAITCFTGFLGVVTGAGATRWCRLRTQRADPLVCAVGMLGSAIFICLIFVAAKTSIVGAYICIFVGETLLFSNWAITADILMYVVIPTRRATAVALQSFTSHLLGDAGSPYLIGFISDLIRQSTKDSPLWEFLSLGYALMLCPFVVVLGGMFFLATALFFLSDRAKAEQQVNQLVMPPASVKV
Assay: (§1) Inhibition of mouse Spns2 transfected in human HeLa cells by measuring S1P release by LC/MS analysis
Assay type: cell-based
Conditions: dose <= 5.0 µM, DDE = dose-dependent effect
In short: (§2)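 Mouse Spns2-transfected HeLa cells (G418-selected) held 18–20 h in RPMI 1640/0.2% fatty acid-free BSA containing 1 mM 4-deoxypyridoxine, 2 mM NaF and 0.2 mM Na₃VO₄ across a compound concentration series. Released S1P quantified by LC-MS/MS with d₇-S1P internal standard; IC50 calculated from the concentration–effect curve.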

Row | Compound | inhibition
1 | CCCCCCCCCCc1ccc(-c2noc(CCCN)n2)cc1.Cl | Dde

Target: T2, Sphingosine-1-phosphate transporter SPNS2 (Mus musculus, UniProt Q91VM4)
T2 sequence (Q91VM4 whole entry): T1 sequence (whole entry)
Assay: as §1
Assay type: cell-based
Conditions: not given
In short: as §2

Row | Compound | IC50
2 | CCCCCCCCCCc1ccc(-c2noc(CCCN)n2)cc1.Cl | 1.93 µM

Tested on: not listed separately
Assay: Drug concentration in Sprague-Dawley rat plasma at 10 mg/kg, ip at 2 hrs by LC-MS/MS analysis
Assay type: ADME, organism-based
Conditions: not given
In short: (§3)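 Single intraperitoneal dose to 4-week-old male rats (n = 4); vehicle 36.1% PEG400/9.1% ethanol/4.6% Solutol/50% H₂O. Tail-nick whole blood (ca. 70 μL) collected at 0, 0.5, 1, 2, 4, 6 and 24 h postdose. Plasma drug levels quantified by LC-MS/MS with an internal standard.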

Row | Compound | concentration at 2 h
3 | CCCCCCCCCCc1ccc(-c2noc(CCCN)n2)cc1.Cl | 5 µM

Target: Sphingosine kinase 1 (Mus musculus, UniProt Q8CI15)
Sequence (Q8CI15 whole entry): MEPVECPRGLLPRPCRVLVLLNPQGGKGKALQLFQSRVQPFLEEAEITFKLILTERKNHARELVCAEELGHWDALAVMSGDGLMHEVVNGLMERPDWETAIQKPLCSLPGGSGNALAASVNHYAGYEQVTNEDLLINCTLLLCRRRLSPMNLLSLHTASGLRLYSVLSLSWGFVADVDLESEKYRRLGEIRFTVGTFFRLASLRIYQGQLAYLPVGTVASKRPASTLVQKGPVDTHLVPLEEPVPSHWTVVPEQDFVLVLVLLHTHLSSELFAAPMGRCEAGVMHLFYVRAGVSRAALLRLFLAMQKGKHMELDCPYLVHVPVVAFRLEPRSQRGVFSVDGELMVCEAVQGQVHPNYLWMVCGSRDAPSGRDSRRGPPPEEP
Assay: Inhibition of recombinant mouse SphK1 transfected in HEK293T cells using D-erythro-sphingosine measured after 20 mins in presence of gamma-[p32]-ATP by autoradiography and liquid scintillation counting method
Assay type: cell-based
Conditions: not given

Row | Compound | IC50
4 | CCCCCCCCCCc1ccc(-c2noc(CCCN)n2)cc1.Cl | ≥ 30 µM

Target: T3, Sphingosine kinase 2 (Mus musculus, UniProt Q9JIA7)
T3 sequence (Q9JIA7 whole entry): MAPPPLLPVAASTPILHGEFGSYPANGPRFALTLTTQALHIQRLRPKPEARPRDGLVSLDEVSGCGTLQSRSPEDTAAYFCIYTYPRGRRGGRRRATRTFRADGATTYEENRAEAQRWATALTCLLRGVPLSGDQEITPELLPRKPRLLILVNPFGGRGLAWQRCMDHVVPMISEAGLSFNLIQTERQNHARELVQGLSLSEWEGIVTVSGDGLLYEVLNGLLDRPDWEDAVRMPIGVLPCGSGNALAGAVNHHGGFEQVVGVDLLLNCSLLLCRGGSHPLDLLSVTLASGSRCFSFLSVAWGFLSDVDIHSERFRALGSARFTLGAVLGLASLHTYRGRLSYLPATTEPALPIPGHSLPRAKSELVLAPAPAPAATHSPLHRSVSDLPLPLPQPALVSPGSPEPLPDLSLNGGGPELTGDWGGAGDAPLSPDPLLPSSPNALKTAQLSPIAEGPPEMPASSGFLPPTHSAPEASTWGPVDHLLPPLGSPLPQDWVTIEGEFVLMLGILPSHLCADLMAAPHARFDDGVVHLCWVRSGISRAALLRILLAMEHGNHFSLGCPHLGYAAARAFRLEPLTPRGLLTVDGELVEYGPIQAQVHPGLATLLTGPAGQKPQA
Assay: Inhibition of recombinant mouse SphK2 transfected in HEK293T cells using D-erythro-sphingosine measured after 20 mins in presence of gamma-[p32]-ATP by autoradiography and liquid scintillation counting method
Assay type: cell-based
Conditions: not given
In short: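 Lysate of mouse SphK2 from baculovirus-infected Sf9 or transfected HEK293T cells (0.02–0.03 mg protein). Buffer: 20 mM Tris-Cl pH 7.4 with MgCl₂, phosphatase/protease inhibitors, 10% glycerol and 1 M KCl. Substrate 5 μM D-erythro-sphingosine, 10 μM γ-[³²P]ATP, compound 10–30,000 nM. Reaction run 20 min at 37 °C, then lipids extracted and separated by TLC. Product detected by autoradiography and quantified by scintillation counting; run in duplicate.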

Row | Compound | IC50
5 | CCCCCCCCCCc1ccc(-c2noc(CCCN)n2)cc1.Cl | 30 µM

Tested on: Mus musculus
Assay: In vivo inactivation of Spns2 gene in C57BL/6j mouse assessed as decrease in plasma S1P at 20 mg/kg, ip measured after 4 hrs by LC-MS/MS analysis
Assay type: functional, organism-based
Conditions: not given
In short: (§4)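 Blood drawn 4 h postdose. Lymphocytes counted from 20 μL blood on a haematology analyzer; plasma S1P quantified by LC-MS/MS. Compared with vehicle-treated controls by t-test.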

Row | Compound | inhibition
6 | CCCCCCCCCCc1ccc(-c2noc(CCCN)n2)cc1.Cl | Active

Target: T1, Sphingosine-1-phosphate transporter SPNS2 (Mus musculus)
Assay: Inhibition of mouse Spns2 transfected in human HeLa cells by measuring S1P release at 2 uM by LC/MS analysis relative to control
Assay type: cell-based
Conditions: not given
In short: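 HeLa cells stably transfected with mouse Spns2 and selected with G418, grown to near confluence. Medium replaced with RPMI 1640/0.2% fatty acid-free BSA containing 1 mM 4-deoxypyridoxine, 2 mM NaF and 0.2 mM Na₃VO₄. Compound added to duplicate wells, incubated 18–20 h. Medium S1P measured by LC-MS/MS against d₇-S1P after TCA precipitation and methanol extraction. Inhibition expressed relative to no-inhibitor control.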

Row | Compound | inhibition
7 | CCCCCCCCCCc1ccc(-c2noc(CCCN3CCCCC3)n2)cc1 | 0%
8 | CCCCCCCCCCc1ccc(-c2noc(CCCN)n2)cc1.Cl | 67%
9 | CCCCCCCCCCc1ccc(-c2noc(C[C@@H]3CCNC3)n2)cc1 | 44%
10 | CCCCCCCCCCc1cccc(-c2noc(CCCN)n2)c1 | 26%
11 | CCCCCCCCCCc1ccc(-c2noc([C@@H]3CCNC3)n2)cc1 | 62%
12 | CCCCCCCCCCc1ccc(-c2noc(CCN)n2)cc1 | 59%
13 | CCCCCCCCCc1ccc(Cc2noc(CCCN)n2)cc1 | 34%
14 | CCCCCCCCC(=O)Nc1ccc(-c2noc(CCCN)n2)cc1 | 35%
15 | CCCCCCCCc1ccc(CCc2noc(CCCN)n2)cc1 | 40%
16 | CCCCCCCCCCc1ccc(-c2noc([C@H](CCCCN)NC(C)=O)n2)cc1 | 40%
17 | CCCCCCCCCCc1ccc(-c2noc(CCCNC)n2)cc1 | 45%
18 | CCCCCCCCc1ccc(-c2noc(CCCN)n2)cc1 | 70%
19 | CCCCCCCCCCc1ccc(-c2noc(CC(O)CN3CCCCC3)n2)cc1 (configuration not stated) | 2%
20 | CCCCCCCCCCc1ccc(-c2noc(CCCN3CCOCC3)n2)cc1 | 2%
21 | CCCCCCCCCCc1ccc(-c2noc(CCCN(C)C)n2)cc1 | 8%
22 | CCCCCCCc1ccc(-c2noc(CCCN)n2)cc1 | 52%
23 | CCCCCCCCCCc1ccc(-c2noc(CC3CNC3)n2)cc1 | 63%
24 | CCCCCCCCCCc1ccc(-c2noc(CN3CCNCC3)n2)cc1 | 19%
25 | CCCCCCCCCCc1ccc(-c2noc([C@@H](N)CCCN)n2)cc1 | 40%
26 | CCCCCCCCCCc1ccc(-c2nnc(CCCN)o2)cc1 | 59%

Row | Compound | inhibition
27 | CCCCCCCCCCc1ccc(-c2noc([C@@H]3CCCN3)n2)cc1 | 21%
28 | CCCCCCc1ccc(-c2noc(CCCN)n2)cc1 | 55%
29 | CCCCCCCCCCc1ccc(-c2noc([C@H]3CCNC3)n2)cc1 | 26%
30 | CCCCCCCCCCc1ccc(-c2cn(C)c(CCCN)n2)cc1 | 51%
31 | CCCCCCCCCCc1ccc(-c2noc(C(Cl)CCN)n2)cc1 (configuration not stated) | 5%
32 | CCCCCCCCCCc1ccc(-c2noc(CC(CN)OC(C)=O)n2)cc1 (configuration not stated) | 0%
33 | CCCCCCCCCCc1ccc(-c2noc(CC(O)CNCC)n2)cc1 (configuration not stated) | 5%
34 | CCCCCCCCCc1ccc(-c2noc(CCCN)n2)cc1 | 61%
35 | CCCCCCCCCCCc1ccc(-c2noc(CCCN)n2)cc1 | 49%
36 | CCCCCCCCCCc1ccc(-c2noc([C@H]3CCC[C@@H](N)C3)n2)cc1 | 29%
37 | CCCCCCCCCCc1ccc(-c2noc(CC(O)CN3CCOCC3)n2)cc1 (configuration not stated) | 0%
38 | CCCCCCCCCCc1ccc(-c2noc(CCCCN)n2)cc1 | 55%
39 | CCCCCCCCCOc1ccc(-c2noc(CCCN)n2)cc1F | 50%
40 | CCCCCCCC(=O)NCc1ccc(-c2noc(CCCN)n2)cc1 | 11%
41 | CCCCCCCCCCc1ccc(-c2noc([C@H]3CCCN3)n2)cc1 | 12%
42 | CCCCCCCCCCc1ccc(-c2noc([C@@H]3CCC[C@@H](N)C3)n2)cc1 | 13%
43 | CCCCCCCCCCc1ccc(-c2noc(CC(O)CN)n2)cc1 (configuration not stated) | 59%
44 | CCCCCCCCCOc1ccc(-c2noc(CCCN)n2)cc1 | 49%
45 | CCCCCCCCCCc1ccc(-c2noc([C@@H](N)CCN)n2)cc1 | 14%
46 | CCCCCCCCCCc1ccc(-c2ccnn2CCCN)cc1 | 45%

Row | Compound | inhibition
47 | CCCCCCCCCCc1ccc(-c2noc([C@@H]3CC[C@H](N)C3)n2)cc1 | 38%
48 | CCCCCCCCCCc1ccc(-c2coc(CCCN)n2)cc1 | 49%
49 | CCCCCCCCCCc1ccc(-c2csc(CCCN)n2)cc1 | 45%
50 | CCCCCCCCCCc1ccc(-c2noc(C[C@H](C)N)n2)cc1 | 44%
51 | CCCCCCCCCCc1ccc(-c2c[nH]c(CCCN)n2)cc1 | 63%
52 | CCCCCCCOc1ccc2cc(-c3noc(CCCN)n3)ccc2c1 | 8%
53 | CCCCCCCCCCc1ccc(-c2noc(-c3cccc(CN)c3)n2)cc1 | 2%
54 | CCCCCCCCNC(=O)c1ccc(-c2noc(CCCN)n2)cc1 | 0%
55 | CCCCCCCCCCc1ccc(-c2noc(CC(O)CN(C)C)n2)cc1 (configuration not stated) | 61%
56 | CCCCCCCCCCc1ccc(-c2noc(CC[C@@H](N)C(=O)O)n2)cc1 | 5%
57 | CCCCCCCCCCc1ccc(-c2noc(CC(O)CN3CCCC3)n2)cc1 (configuration not stated) | 21%
58 | CCCCCCCCCOc1ccc(-c2noc(CCCN)n2)cc1C(F)(F)F | 24%
59 | CCCCCCCCCCc1ccc(-c2noc(CN)n2)cc1 | 62%
60 | CCCCCCCCCCc1ccc(-c2noc(C3CNC3)n2)cc1 | 65%
61 | CCCCCCCCCCc1ccc(-c2noc([C@H](N)CCCCN)n2)cc1 | 50%
62 | CCCCCCCCCCc1ccc(-c2noc(C3CCNCC3)n2)cc1 | 66%
63 | CCCCCCCCCCc1ccc(-c2noc(CCCN3CCCC3)n2)cc1 | 3%
64 | CCCCCCCCCCc1ccc(-c2ccn(CCCN)n2)cc1 | 44%
65 | CCCCCCCCCCc1ccc(-c2cnn(CCCN)c2)cc1 | 50%
66 | CCCCCCCCCCc1ccc(-c2noc([C@@H](N)CCCCN)n2)cc1 | 43%

Tested on: Rattus norvegicus
Assay: In vivo inactivation of Spns2 gene in Sprague-Dawley rat assessed as decrease in circulating lymphocytes at 10 mg/kg, ip measured upto 24 hrs by blood analyzer
Assay type: functional
Design: scale not given: the % may be the effect or the level left
Conditions: not given
In short: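 Male rats 4 weeks old (n = 4) received a single intraperitoneal dose in PEG400/ethanol/Solutol/water vehicle. Tail-nick blood sampled at 0, 0.5, 1, 2, 4, 6 and 24 h. Lymphocytes counted from 20 μL blood on a haematology analyzer; counts compared with time 0.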

Row | Compound | Activity
67 | CCCCCCCCCCc1ccc(-c2noc(CCCN)n2)cc1.Cl | 25%

Species on record: Mus musculus
Assay: Selectivity ratio of IC50 for mouse SphK1 to recombinant mouse Snps2
Conditions: not given

Row | Compound | Ratio IC50
68 | CCCCCCCCCCc1ccc(-c2noc(CCCN)n2)cc1.Cl | 15

Tested on: not listed separately
Assay: Drug concentration in Sprague-Dawley rat plasma at 10 mg/kg, ip at 24 hrs by LC-MS/MS analysis
Assay type: ADME, organism-based
Conditions: not given
In short: as §3

Row | Compound | concentration at 24 h
69 | CCCCCCCCCCc1ccc(-c2noc(CCCN)n2)cc1.Cl | 2 µM

Tested on: Mus musculus
Assay: In vivo inactivation of Spns2 gene in C57BL/6j mouse assessed as decrease in circulating lymphocytes at 20 mg/kg, ip measured after 4 hrs by blood analyzer
Assay type: functional, organism-based
Conditions: not given
In short: as §4

Row | Compound | inhibition
70 | CCCCCCCCCCc1ccc(-c2noc(CCCN)n2)cc1.Cl | Active

Tested on: not listed separately
Assay: Half life in Sprague-Dawley rat plasma at 10 mg/kg, ip by LC-MS/MS analysis
Assay type: ADME, organism-based
Conditions: not given
In short: as §3

Row | Compound | half-life
71 | CCCCCCCCCCc1ccc(-c2noc(CCCN)n2)cc1.Cl | > 8 h

Species on record: Mus musculus
Assay: Selectivity ratio of IC50 for mouse SphK2 to recombinant mouse Snps2
Conditions: not given

Row | Compound | Ratio IC50
72 | CCCCCCCCCCc1ccc(-c2noc(CCCN)n2)cc1.Cl | 15
